This note sets out measurements from the EternaBench riboswitch data.

One may read the apparent Kd as the concentration giving half-maximal binding under the conditions of the assay.

The subject of this data set is MS2 coat protein. Briefly: apparent Kd, MS2 coat protein; higher = weaker binding; RNA-MaP array; FMN 200 µM where present. The gist of the method: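 The titrant was SNAP-549-labelled MS2 coat protein, run from 0.7 or 1.5 nM in doubling steps to 3 µM. It was applied to designs transcribed by stalled E. coli RNA polymerase on Illumina sequencing-chip clusters, without ligand first and then with constant ligand, in 100 mM Tris-HCl pH 7.5, 80 mM KCl, 4 mM MgCl2, BSA, DTT, yeast tRNA and Tween-20. The apparent Kd is the median of filtered per-cluster binding-curve fits, with green signal normalised to red-channel RNA signal and control-cluster median Fmax.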

Where [1] appears, read: designed as: OFF switch for flavin mononucleotide, no ligand.
The mark [2] stands for this setting: ligand present: flavin mononucleotide, designed as: OFF switch for flavin mononucleotide.
[3] abbreviates: designed as: ON switch for flavin mononucleotide, no ligand.
The mark [4] stands for this setting: ligand present: flavin mononucleotide, designed as: ON switch for flavin mononucleotide.

In the case of “AUUAUUGGCUAAGGAUAUGGAUACAUGAGGAUCACCCAUGUAUUUUUUGUGAUCAUAUAAAUGAUCCAGAAGGUAGCUGUUUAU”, the “apparent Kd” value reads like this: under setting [1], 23.1 nM; under setting [2], 70.1 nM.
For “AAAAGACAUGAGGAUCACCCAUGUAAAGACGUAGGAGGAUAUGUAUGGAAACCAUACUGUACAGAAGGCCUUUGUC”, the “apparent Kd” value reads like this: under setting [3], 23.8 nM; under setting [4], 18.3 nM.
With “UACGGACAUGAGGAUCACCCAUGUGAGGAUAUCGGUACCGAUAGCAUAAUAUACUCGGCGAGAAGGCACAGCGU”, the “apparent Kd” value under setting [1] was found to be 30 nM and the “apparent Kd” value under setting [2] came to 31.8 nM.
Taken in the same sequence, the figures for “UUAAUGUCAGGAUAUCUUAGGUGGGUGCGAAGAUUCAUUUUGGAGAAGGGACAUGAGGAUCACCCAUGUACCUU” were 18.7 nM and 19.5 nM.
Turning to “GCAUGCAAGUAGAAGGACAGAUAUUUUGAUACUGUAGGAUAUGCAGAAUCAUAUCCACAUGAUAACAUGAGGAUCACCCAUGUA”, the “apparent Kd” value runs as follows: under setting [1], 11.6 nM; under setting [2], 10 nM.
For “AACAUGUCAGGAUAUGUGACAUGGCUCUUCGGAGCAAGAUCACAGAAGGGACAUGAGGAUCACCCAUGUCGAUC”, the “apparent Kd” value worked out at 38.7 nM under setting [1] and 156 nM under setting [2].
The matching figures for “CACCGUUAGUGAGGAUAUAGUACAUGAGGAUCACCCAUGUAAUAAAUGAGAAUUUCGGAUGUAUGCUAGAAGGCACAAAUCGGC”: 60.4 nM and 65.8 nM.
Taken in the same sequence, the figures for “CCAUGGCUGUUAGGAUAUGUCUGACAAAGUCAGACAGAAGGGACAUGAGGAUCACCCAUGUGAAGAAAACCACAUUUGCCAUGG” were 7.74 nM and 7.72 nM.
The matching figures for “CCUCCCUGAGGAUAUCCACCCUCAUACAUGAGGAUCACCCAUGUUCAACCCUGGGUUCCCGGAGAAGGCAGCCUCC”: 706 nM and 650 nM.
Consider “CGGUAAACCACAGGAUAUGGCUAGUAUAACUAGCCAGAAGGGUGGUCGAAACCAUGUAAAUACAUGAGGAUCACCCAUGUAUCC”, for which the “apparent Kd” value is 496 nM under setting [3] and 47.6 nM under setting [4].
Taken in the same sequence, the figures for “GUAGCUAUCGGAGGAUAUUCAUACCGUAAACGGACAUGAGGAUCACCCAUGUAGCGAAAGCCUUGGGAGAAGGCCGAUAGCUAC” were 942 nM and 88.8 nM.
For the sequence “UGAGUAGCGAAACAAUGCACAUGAGGAUCACCCAUGUCUACACAGGAUAUGCGACGCUCCAGUUAGCAGAAGGGUGAACUCAAA”, the “apparent Kd” value runs as follows: under setting [3], 40.2 nM; under setting [4], 82.3 nM.
Consider “GCGUUGAACGAGAAGGCCAAUACAUGAGGAUCACCCAUGUUGUGAUGUUUUGGAGGAUAUCGAUCGUCGUCUCAUGAGCAACGC”, for which the “apparent Kd” value is, setting by setting: under setting [1], 7.47 nM; under setting [2], 10.2 nM.
Regarding “AUUUUACAUGAGGAUCACCCAUGUUUUGGCGGGUCAGGAUAUAGAUCGGAUGAGUUCUGGCUAGAAGGGACAUGUA”, the “apparent Kd” value reads like this: under setting [3], 54 nM; under setting [4], 106 nM.
Regarding “GGUCCACGAGGAUAUCGAUUAUAGUACAUGAGGAUCACCCAUGUUGUCCAGGUUUCGUUUCGAGAAGGCGUGGGUU”, the “apparent Kd” value turned out to be 88.4 nM under setting [1] and 52.6 nM under setting [2].
With “AUGUAGCUAGGAUAUACAUAGAUACAGAUUCAUGUAGAACUACAUGAGGAUCACCCAUGUAGAAGGAGCUAAAA”, the “apparent Kd” value was found to be 28.7 nM under setting [1] and 50.4 nM under setting [2].
As for “UGAUAGGACAGAGGAUAUACGUGCUGGUGAUACUAGCAAAGUAUCGUGACAUGAGGAUCACCCAUGUAGAAGGCUGUCCUAUCU”, the “apparent Kd” value is 81.1 nM under setting [1] and 27.3 nM under setting [2].
Consider “UGGCUGAGUCGAGGAUAUGAUCUUCAUAUAAUAACAUGAGGAUCACCCAUGUAUAAUUACAUGGAUCAGAAGGCGACUCAGCCA”, for which the “apparent Kd” value under setting [4] worked out at 38.1 nM.
For “UGCGAACAGGCUAACAUGAGGAUCACCCAUGUGGACUCAUGGUAGGAUAUCGGGAAGGAGGAAACCGAGAAGGGCCGGUGAGCC”, the “apparent Kd” value is, setting by setting: under setting [3], 848 nM; under setting [4], 372 nM.
As to “GGCAAAUGAGCAGGAUAUACAGUACAUGCCUAAUGGACUCACGCACAUGAGGAUCACCCAUGUACGUAGAAGGGCUCCGAGGAG”, the “apparent Kd” value by setting is: under setting [1], 15.2 nM; under setting [2], 19.1 nM.
